Reference: ChEMBL document CHEMBL1132277, “Probing the binding of indolactam-V to protein kinase C through site-directed mutagenesis and computational docking simulations” (J Med Chem, 1999)

Legend:
[1] = biological target: T1, Protein kinase C delta type (Mus musculus, UniProt P28867); assay: Binding of Indolactam-V(ILV) to wild-type Protein kinase C delta C1b domain
Method in brief: (§1)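 GST fusions of PKCδ C1b domains (wild type or point mutants) expressed in E. coli, used purified or as total lysates. Incubated 5 min at 18 °C with [3H]PDBu, phosphatidylserine, 1 mM EGTA and varying unlabelled (–)-ILV. Bound ligand separated by 35% poly(ethylene glycol) precipitation and centrifugation, then supernatant and pellet counted. Final ligand concentrations used in calculations. Where [3H]PDBu binding was insufficient, ILV affinity was left undetermined.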

[2] = biological target: T1, Protein kinase C delta type; assay: Binding of Indolactam-V(ILV) to mutant Protein kinase C delta C1b domain (Phe13 to Gly); method in brief: as §1
[3] = biological target: T1, Protein kinase C delta type; assay: Binding of Indolactam-V(ILV) to mutant Protein kinase C delta C1b domain (Pro11 to Gly); method in brief: as §1
[4] = biological target: T1, Protein kinase C delta type; assay: Binding of Indolactam-V(ILV) to mutant Protein kinase C delta C1b domain (Tyr8 to Gly); method in brief: as §1
[5] = biological target: T1, Protein kinase C delta type; assay: Binding of Indolactam-V(ILV) to mutant Protein kinase C delta C1b domain (Leu20 to Gly); method in brief: as §1
[6] = biological target: T1, Protein kinase C delta type; assay: Binding of Indolactam-V(ILV) to mutant Protein kinase C delta C1b domain (Thr12 to Gly); method in brief: as §1
[7] = biological target: T1, Protein kinase C delta type; assay: Binding of Indolactam-V(ILV) to mutant Protein kinase C delta C1b domain (Gln27 to Val); method in brief: as §1

T1 sequence (P28867 whole entry, the tested form may be a part): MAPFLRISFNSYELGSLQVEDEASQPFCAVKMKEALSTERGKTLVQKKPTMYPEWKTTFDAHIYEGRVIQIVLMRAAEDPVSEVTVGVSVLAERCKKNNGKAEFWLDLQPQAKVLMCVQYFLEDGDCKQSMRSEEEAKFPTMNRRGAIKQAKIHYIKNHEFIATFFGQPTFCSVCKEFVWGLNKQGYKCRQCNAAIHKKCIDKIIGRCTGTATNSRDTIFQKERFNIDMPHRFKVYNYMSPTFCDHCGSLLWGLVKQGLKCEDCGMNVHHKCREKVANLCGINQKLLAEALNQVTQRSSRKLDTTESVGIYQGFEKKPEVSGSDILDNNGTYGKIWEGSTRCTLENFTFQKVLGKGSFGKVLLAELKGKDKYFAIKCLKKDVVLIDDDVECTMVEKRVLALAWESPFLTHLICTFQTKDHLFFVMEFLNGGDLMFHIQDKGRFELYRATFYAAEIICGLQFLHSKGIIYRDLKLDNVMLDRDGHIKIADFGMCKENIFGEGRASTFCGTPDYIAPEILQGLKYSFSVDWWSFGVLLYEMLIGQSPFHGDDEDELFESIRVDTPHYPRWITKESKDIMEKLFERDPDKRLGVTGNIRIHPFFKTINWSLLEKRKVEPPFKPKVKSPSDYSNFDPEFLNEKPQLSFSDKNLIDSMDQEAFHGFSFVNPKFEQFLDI

CC(C)[C@H]1C(=O)N[C@H](CO)Cc2c[nH]c3cccc(c23)N1C [INDOLACTUM]
Ki [1]: 2.01 nM | Ki [2]: 10.9 nM | Ki [3]: 7080 nM | Ki [4]: 658 nM | Ki [5]: 66.2 nM | Ki [6]: 25.3 nM | Ki [7]: 1100 nM
